SKN-1 block: suppressors of acrylamide-induced Pgst-4::GFP reporter in worms, primary screen, SKN-1 inhibitor project, whole organism, uHTS, GFP/RFP fluorescence ratio, strain VP596; inhibition, % at 21.8 µM; C. elegans VP596 Pgst-4::GFP/RFP ratio, 24 h; AID 624304, 2012; 360,000 tested, 0.49% active;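 active = interference check ratio from 0.5 to 1.5 plus GFP to RFP signal ratio inhibition reaching or exceeding a fixed threshold, cut at about 30% in these data, passing the limit was not always enough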
Myeloid diff MLP: induction of myeloid progenitor differentiation, primary screen, cell-based, flow cytometry, MLPCN library; 360,000 tested, 1% active; AID 624256, 2012; ER-HoxA9 myeloid progenitors, lysozyme-GFP differentiation; calls only at 10 µM;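 active = normalized GFP-positive differentiation at or above the plate's own cutoff, the solvent-only control mean plus 3 SD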;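 note: cells exposed to compound for four days before flow analysis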
Rin1 Abl inh: inhibitors of Rin1-Abl protein binding, primary screen, biochemical, TR-FRET | 360,000 tested, 0.4% active | inhibition, % at 7.35 µM; in the data active = inhibition above about 5%, passing the limit was not always enough
Rce1 inhib: yeast Rce1p protease inhibitors, primary screen, biochemical, fluorescence, cell-free homogeneous | CAAX prenyl protease 2 (Saccharomyces cerevisiae (strain ATCC 204508 / S288c)), Q03530 | AID 2563, 2010 | yeast membranes, quenched prenylated peptide cleavage fluorescence | calls only | 290,000 tested, 0.27% active;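 active = fall in fluorescence gain of 50% or more versus controls, with final raw signal at or below 3038400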;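 note: plate controls were neutral control wells for no effect and wells lacking membranes for full effect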
GRK2 aptamer HTS: compounds blocking aptamer binding on GRK2 – biochemical, human GRK2, bead flow cytometry, HTS, primary screen; Beta-adrenergic receptor kinase 1 (Homo sapiens), P25098; FAM-aptamer displacement from GRK2; inhibition of aptamer binding, % at 10 µM; 330,000 tested, 0.59% active; AID 488847, 2010;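 active = inhibition of aptamer binding above 40%, roughly 3 SD of noise, on plates passing a quality check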;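 note: median bead fluorescence of bound FAM aptamer so fluorescent compounds give negative values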
T cell modulator: modulators of CD8 T cell-vesicle binding, primary screen, mouse 2C CD8+ T cells, flow cytometry | AID 2052, 2009 | response (vesicle binding), % at 7 µM | 330,000 tested, 0.068% active | 2C CD8+ T cell-vesicle binding; hits give low values;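 active = response, share of CD8 T cells binding vesicles, and their 90th percentile fluorescence all below set limits, cut at about 80% in these data, passing the limit was not always enough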;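 note: values below 100% mean blocked vesicle binding to the CD8+ T cells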
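Assay system – 2C mouse CD8+ T cells · Also added – QL9-loaded Drosophila micro-vesicles · Timing – Cell–vesicle co-incubation 1.5 h at 37 °C, staining 20 min on ice · Signal – flow cytometry of vesicle-bound cells · Measure – percent CD8+ FL2 mean versus row control · Controls – Peptide-free naked vesicles (low) and QL9 vesicles with 0.7% DMSO vehicle (high)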
Starred values were filed as active, the others as inactive. Rows were chosen to be rich in hits. Some 2.6% of all compounds tested hit in one or more screens of this group.

Results for COC(=O)c1ccc(NC(=O)NC2CCCCC2)cc1 ?
SKN-1 block: 0; Myeloid diff MLP: inactive; Rin1 Abl inh: -1; Rce1 inhib: inactive; GRK2 aptamer HTS: 0; T cell modulator: 168

Results for CN(Cc1ccccc1)C(=O)COc1ccc(C(C)(C)C)cc1 ?
SKN-1 block: -13; Myeloid diff MLP: inactive; Rin1 Abl inh: 2; Rce1 inhib: inactive; GRK2 aptamer HTS: 0; T cell modulator: 100

How did O=C(NC(c1ccc(-c2ccccc2)cc1)c1cnccn1)C1CCN(Cc2ccc(Oc3ccccc3)cc2)CC1 (centres undefined) do in these assays?
SKN-1 block: -1; Myeloid diff MLP: inactive; Rin1 Abl inh: 0

Results for CN1CCN(c2ccc(S(=O)(=O)N3CCCCC3)cc2NC(=O)CSC(C)(C)C)CC1 ?
SKN-1 block: 13; Myeloid diff MLP: inactive; Rin1 Abl inh: 1

What do the screens show for `Cn1cc(-c2ccccc2C(N)=O)c(=O)c2cc(Cl)ccc21`?
SKN-1 block: -3; Myeloid diff MLP: inactive; Rin1 Abl inh: 2; Rce1 inhib: inactive; GRK2 aptamer HTS: 1; T cell modulator: 255

Results for Cc1ccc(S(=O)(=O)c2cn(C)c3cc(N4CCOCC4)c(F)cc3c2=O)cc1 ?
SKN-1 block: -6; Myeloid diff MLP: inactive; Rin1 Abl inh: -1; Rce1 inhib: active; GRK2 aptamer HTS: 0; T cell modulator: 475

What do the screens show for `O=C(COC(=O)c1cccc2ccccc12)Nc1ncc(C(F)(F)F)cc1Cl`?
SKN-1 block: -29; Myeloid diff MLP: active; Rin1 Abl inh: 0; Rce1 inhib: inactive; GRK2 aptamer HTS: 0; T cell modulator: 189

How did Cc1cc(C)nc(NC(=S)Nc2ccc(Br)cc2Cl)c1 do in these assays?
SKN-1 block: 7; Myeloid diff MLP: inactive; Rin1 Abl inh: 4; Rce1 inhib: inactive; GRK2 aptamer HTS: 5; T cell modulator: 451

How did O=C1NC[C@@H](CCCCN2C[C@H](Cc3ccc(O)cc3)N(CCC3CCCCC3)C(=O)C2=O)N(CCc2ccc(O)cc2)C1=O do in these assays?
SKN-1 block: 8; Myeloid diff MLP: inactive

How did CSCC[C@H](NC(=O)Nc1cccc(Br)c1)C(=O)O do in these assays?
SKN-1 block: -10; Myeloid diff MLP: active; Rin1 Abl inh: 1; Rce1 inhib: inactive; GRK2 aptamer HTS: 1; T cell modulator: 206

How did CN1OC[C@@H]2CN(C(=O)CCc3ccccc3)[C@H](c3cccc(-c4ccccc4)c3)C[C@@H]21 do in these assays?
SKN-1 block: 13; Myeloid diff MLP: inactive; Rin1 Abl inh: 2

How did Cc1ccccc1C(=O)Nc1ccc(-c2nc3ccc(C(=O)c4ccccc4)cc3[nH]2)cc1 do in these assays?
SKN-1 block: 15; Myeloid diff MLP: inactive; Rin1 Abl inh: 8.5*; Rce1 inhib: inactive; GRK2 aptamer HTS: 2; T cell modulator: 868

What do the screens show for `Cn1c(=O)[nH]c(=O)c2c1nc(N1CCN(Cc3ccccc3)CC1)n2CCSc1ncccn1`?
SKN-1 block: -10; Myeloid diff MLP: active; Rin1 Abl inh: 2; Rce1 inhib: inactive; GRK2 aptamer HTS: 2; T cell modulator: 100

What do the screens show for `Cc1cc(C)nc(NS(=O)(=O)c2ccc(NC(=O)c3snnc3C)cc2)n1`?
SKN-1 block: 1; Myeloid diff MLP: inactive; Rin1 Abl inh: 3; Rce1 inhib: inactive; GRK2 aptamer HTS: 0; T cell modulator: 228

How did O=C(CSc1nc(-c2ccco2)cc(C(F)(F)F)n1)NN1CCOCC1 do in these assays?
SKN-1 block: -1; Myeloid diff MLP: inactive; Rin1 Abl inh: -1; Rce1 inhib: inactive; GRK2 aptamer HTS: 1; T cell modulator: 281

How did Oc1ccc(C[C@@H]2CNCCN2CCc2cc(C(F)(F)F)cc(C(F)(F)F)c2)cc1 do in these assays?
SKN-1 block: -7; Myeloid diff MLP: active; Rin1 Abl inh: 0; Rce1 inhib: inactive; GRK2 aptamer HTS: 0; T cell modulator: 421

Assay outcomes: PubChem BioAssay, several laboratories
